Variants at the floor of the assay were thinned out.
B1: tRNA (parent)
chain: GUUCCGUUGGCGUAAUGGUAACGCGUCUCCCUCCUAAGGAGAAGACUGCGGGUUCGAGUCCCGUACGGAACG

Variants of: B1
Test: yeast fitness relative to wild type (ratio to wild type); higher = fitter; tRNA-Arg(CCU), competitive growth, 37 C, YPD
In short: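 The tRNA-Arg(CCU) gene variants were made by chemical synthesis with a 3% per-site mutation rate at 69 sites and inserted at the native genomic locus of Saccharomyces cerevisiae. After pooling, the strains were competed in YPD at 37°C for 24 hours in six parallel replicates. Gene amplicons from the start population and each end population were read by 100-nucleotide paired-end sequencing, and Darwinian fitness relative to wild type was taken from genotype frequency changes. Genotypes needed ≥ 100 starting reads, and estimates < 0.5 were set to 0.5.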

Point of comparison: U13A A70C, yeast fitness 1.03. Against it:
- G12C U35A G41C — lower, ≤ 0.5
- G12C U35C — lower, 0.691
- G12C U35C A37G G38A A45U A70G — lower, ≤ 0.5
- G12C U35G — lower, 0.677
- G12C U35G A69C — lower, 0.571
- G12C U35G G58A G67A — lower, 0.706
- G12C U47A — lower, 0.596
- G12C U47A G68C — lower, 0.533
- G12C U47G — lower, 0.602
- G12C U53A C61U C62A — lower, ≤ 0.5
- G12C U53C C60G G63U — lower, 0.691
- G12C U54G — lower, 0.657
- G12C U64C — lower, 0.916
- G12U — higher, 1.04
- G12U A15G — lower, 0.814
- G12U A36G A65C — lower, 0.561
- G12U A36G A69U — lower, 0.733
- G12U A36G G63A A69U — lower, 0.604
- G12U A37G C66U — lower, 0.614
- G12U C24A G44A A65U — lower, ≤ 0.5
- G12U G44C — lower, 0.766
- U13A A14C C22A G48C — lower, 0.546
- U13A A14C C22A G48C G67U — lower, ≤ 0.5
- U13A A14C G18A G44A C66G — lower, ≤ 0.5
- U13A A14G — lower, 0.843
- U13A A14G A37C G50C G51C — lower, 0.566
- U13A A14G C30G — lower, ≤ 0.5
- U13A A14U A20U — lower, 0.835
- U13A A14U A40C — lower, 0.556
- U13A A14U C22G A37G — lower, 0.631
- U13A A14U C22G A45U — lower, 0.507
- U13A A15C A45G C55U C61G — lower, ≤ 0.5
- U13A A15C C33G C49U C61U — lower, 0.574
- U13A A15C C33G C49U U64A — lower, ≤ 0.5
- U13A A15C C33G G52A — lower, ≤ 0.5
- U13A A15G — lower, 0.932
- U13A A15G A21C C22G C30G A37U — lower, 0.636
- U13A A15G C27G — lower, ≤ 0.5
- U13A A15G C27U — lower, 0.601
- U13A A15G C29A C61G — lower, ≤ 0.5
- U13A A15G C31G G58C — lower, ≤ 0.5
- U13A A15G C61U — lower, 0.564
- U13A A15G G48A A65G — lower, 0.581
- U13A A15U G17C C61A — lower, ≤ 0.5
- U13A A15U U16A A36U G44C G56A — lower, ≤ 0.5
- U13A A20C C22G — lower, ≤ 0.5
- U13A A20C C33A G39A — lower, ≤ 0.5
- U13A A20C C46U — lower, 0.844
- U13A A20C C46U A70U — lower, 0.589
- U13A A20G A21G A65C — lower, ≤ 0.5
- U13A A20G A36C G41C C61U — lower, 0.62
- U13A A20G C24U U35C G58C — lower, 0.632
- U13A A20G G41A G51C — lower, 0.532
- U13A A20U C24U A37G U59G — lower, ≤ 0.5
- U13A A20U C27U A42G — lower, ≤ 0.5
- U13A A20U C27U A42G U54C — lower, ≤ 0.5
- U13A A20U C31G C34U G67U — lower, ≤ 0.5
- U13A A21C A37G A42G — lower, ≤ 0.5
- U13A A21C A42G C62A A69U — lower, ≤ 0.5
- U13A A21C C24A G25C C49U — lower, ≤ 0.5
- U13A A21C C29U C66A — lower, ≤ 0.5
- U13A A21C C33U G52A A57G G67U — lower, ≤ 0.5
- U13A A21C G38A A40U G50C C60G A70G — lower, ≤ 0.5
- U13A A21C G44A — lower, ≤ 0.5
- U13A A21C G52A — lower, ≤ 0.5
- U13A A21C U54G — lower, 0.557
- U13A A21C U54G C66U — lower, ≤ 0.5
- U13A A21G A57U — lower, 0.597
- U13A A21G C60G C66G — lower, 0.756
- U13A A21G G63A — lower, 0.652
- U13A A21U C22G C31A — lower, 0.701
- U13A A21U C22G C31A G50A — lower, ≤ 0.5
- U13A A21U C22G U32C A42C G48C C55G — lower, ≤ 0.5
- U13A A21U G58C G68C — lower, 0.857
- U13A A36U A45U G52C A57U — lower, ≤ 0.5
- U13A A37C A43U G50C A57G — lower, ≤ 0.5
- U13A A37C G41A U47A U59C — lower, ≤ 0.5
- U13A A37C G56A — lower, ≤ 0.5
- U13A A37G G41C — lower, ≤ 0.5
- U13A A37U G41C U59C — lower, ≤ 0.5
- U13A A37U G67C — lower, 0.645
- U13A A37U G68A — lower, 0.637
- U13A A40C A70U — lower, ≤ 0.5
- U13A A40G A42G — lower, ≤ 0.5
- U13A A40G A43C G50A G67C — lower, ≤ 0.5
- U13A A40G A57U G68A — lower, 0.524
- U13A A40U — lower, 0.99
- U13A A40U G52U C55G — lower, ≤ 0.5
- U13A A42C A70U — lower, 0.671
- U13A A42C C62A — lower, 0.57
- U13A A42C G68C — lower, 0.529
- U13A A42G U47A — lower, 0.542
- U13A A42U — the same, 1.03
- U13A A43C A57C — lower, ≤ 0.5
- U13A A43G U53G — lower, ≤ 0.5
- U13A A43U — lower, 0.855
- U13A A45C — lower, 0.902
- U13A A45C C60A — lower, ≤ 0.5
- U13A A45C G48A — higher, 1.26
- U13A A45G G50C C60A A69C — lower, 0.821
- U13A A45G G67U — lower, 0.629
- U13A A57C C66G — lower, ≤ 0.5
- U13A A57G — lower, 0.792
- U13A A57G A69C — lower, 0.503
- U13A A65C — lower, 0.79
- U13A A65G — higher, 1.04
- U13A A65U A69C — lower, ≤ 0.5
- U13A A69G — higher, 1.07
- U13A A70G — lower, 0.937
- U13A A70U — higher, 1.04
- U13A C22A A65G — higher, 1.06
- U13A C22A C27U A42U — lower, ≤ 0.5
- U13A C22G C24A G39C A43C G44C U47C C61U — lower, ≤ 0.5
- U13A C22G C24G A36U A40C — lower, 0.58
- U13A C22G C24G A36U A40C A45G C66A — lower, ≤ 0.5
- U13A C22G C24G A36U A40C G51C — lower, 0.548
- U13A C22G C29G A40U U54C C61G — lower, ≤ 0.5
- U13A C22G C31G — lower, 0.547
- U13A C22G C31G C61A G67A — lower, ≤ 0.5
- U13A C22G G25C C27U C30G C55A A69U — lower, 0.572
- U13A C22G U32C A42C G48C C55G — lower, ≤ 0.5
- U13A C22U A57U — lower, ≤ 0.5
- U13A C22U C46U — higher, 1.06
- U13A C22U G51A C62G G63C C66G A69U — lower, ≤ 0.5
- U13A C22U U35A C60U C61A — lower, ≤ 0.5
- U13A C24A — lower, 0.624
- U13A C24A C60U — lower, ≤ 0.5
- U13A C24A C61A A69U — lower, 0.505
- U13A C24A G51A C61A A69U — lower, ≤ 0.5
- U13A C24G G25A G39C A40C G51C — lower, 0.745
- U13A C24U — lower, 0.795
- U13A C24U C30A C60U — lower, ≤ 0.5
- U13A C24U C55A G58C — lower, ≤ 0.5
- U13A C24U G41U U47C — lower, ≤ 0.5
- U13A C24U U59C — lower, 0.55
- U13A C27G A40G G41C — lower, 0.741
- U13A C27G A40G G41C A69U — higher, 1.07
- U13A C27G A42U A57C — lower, ≤ 0.5
- U13A C27G A42U A69U — lower, 0.687
- U13A C27G A45C — lower, 0.743
- U13A C27G U28A A65U A70U — lower, 0.543
- U13A C27G U32C A45G U64A — lower, ≤ 0.5
- U13A C27U A57G C66U — lower, ≤ 0.5
- U13A C27U C62U — lower, 0.786
- U13A C27U C66U — lower, 0.787
- U13A C27U G44C — lower, 0.637
- U13A C27U G56A — lower, 0.97
- U13A C29A C31G — lower, 0.524
- U13A C29G A42C C62G — lower, ≤ 0.5
- U13A C29G G48C — lower, ≤ 0.5
- U13A C29U A40C — lower, 0.54
- U13A C29U A40C A69U — lower, ≤ 0.5
- U13A C29U A42U — lower, 0.568
- U13A C30A — higher, 1.11
- U13A C30A A69C — lower, 0.656
- U13A C30G C31U C33G — lower, ≤ 0.5
- U13A C30G C61U G68A — lower, ≤ 0.5
- U13A C30G U54C — lower, ≤ 0.5
- U13A C30U C33A U35C — lower, 0.558
- U13A C30U C34U A42G G63A — lower, ≤ 0.5
- U13A C30U C55G G58C G63C C66U — lower, ≤ 0.5
- U13A C30U G38C C49A — lower, ≤ 0.5
- U13A C30U G58C — lower, ≤ 0.5
- U13A C30U U47A U59A C60U C62G — lower, ≤ 0.5
- U13A C30U U47A U59A C60U C62G C66U — lower, 0.55
- U13A C31A A42G G67A A69U — lower, ≤ 0.5

From the RNAGym collection of RNA variant scans (doi:10.1126/science.aae0568)
